Source: publication PMC3321094 (Nature, 2012)
Where no end group is shown, it is not given here.

What was measured:
[1] = biological target: T1, Histone H4K20me2 peptide 14-25 (Homo sapiens, UniProt P62805); assay: ITC
T1 chain: GGAKRHRK(Me2)VLRD

[2] = biological target: T2, Histone H4K20me3 peptide 14-25 (Homo sapiens, UniProt P62805); assay: ITC
T2 chain: GGAKRHRK(Me3)VLRD

chromatin = assay: Small-scale biochemical fractionation: ORC chromatin association; format: cell-based, human; conditions: cells stably expressing ORC1 protein, in comparison to hORC1; Western blot
WI38 cells = assay: Cell-cycle profile of WI38 cells by flow cytometry; format: cell-based, human; conditions: WI38 primary fibroblast, relative to wild-type hORC1
Outline: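 WI38 cells transiently expressing GFP plus wild-type ORC1 or an H4K20me2-binding-pocket point mutant (Y64A or W88A). Cell-cycle profile determined by flow cytometry, gating on GFP-positive cells so that only transfected cells are scored. Percentage of cells in each cell-cycle phase and the S/G1 ratio are calculated per transfection. Two experiments, s.d. reported.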

[3] = test system: ORC components (ORC2, ORC3 and ORC5); assay: Affinity purification of FLAG-ORC1 complexes from HT1080 cells; format: cell-based, human; conditions: vs wild-type ORC1, Western blot
[4] = test system: ORC components (ORC2, ORC3 and ORC5); assay: Affinity purification of FLAG-ORC1 complexes from U2OS cells; format: cell-based, human; conditions: vs wild-type ORC1, Western blot

B1: ORC1 BAH domain (mORC1BAH) 9-170 (protein)
chain: KTRQTFSWVGRPLPNRKQFQQMYREICMKINDGSEIHIKVGQFVLIQGEDNKKPYVAKLIELFQNGAEVPPKKCARVQWFVRFLEIPVSKRHLLGRSPPAQEIFWYDCSDWDNKINVETIIGPVQVVALAPEEVIPVDQKSEETLFVKLSWNKKDFAPLPPE
[1]
  Kd: 9.6 µM

B2: ORC1 BAH domain (hORC1BAH) 1-185 (protein)
chain: MAHYPTRLKTRKTYSWVGRPLLDRKLHYQTYREMCVKTEGCSTEIHIQIGQFVLIEGDDDENPYVAKLLELFEDDSDPPPKKRARVQWFVRFCEVPACKRHLLGRKPGAQEIFWYDYPACDSNINAETIIGLVRVIPLAPKDVVPTNLKNEKTLFVKLSWNEKKFRPLSSELFAELNKPQESAAK
[2]
  Kd: 40 µM

B3: hORC1Y64A: H4K20me2-binding pocket mutant Y64A of human ORC1 (protein, UniProt Q13415 1-861, looked up, variant Y64A)
Origin recognition complex …: MAHYPTRLKTRKTYSWVGRPLLDRKLHYQTYREMCVKTEGCSTEIHIQIGQFVLIEGDDDENPAVAKLLELFEDDSDPPPKKRARVQWFVRFCEVPACKRHLLGRKPGAQEIFWYDYPACDSNINAETIIGLVRVIPLAPKDVVPTNLKNEKTLFVKLSWNEKKFRPLSSELFAELNKPQESAAKCQKPVRAKSKSAESPSWTPAEHVAKRIESRHSASKSRQTPTHPLTPRARKRLELGNLGNPQMSQQTSCASLDSPGRIKRKVAFSEITSPSKRSQPDKLQTLSPALKAPEKTRETGLSYTEDDKKASPEHRIILRTRIAASKTIDIREERTLTPISGGQRSSVVPSVILKPENIKKRDAKEAKAQNEATSTPHRIRRKSSVLTMNRIRQQLRFLGNSKSDQEEKEILPAAEISDSSSDEEEASTPPLPRRAPRTVSRNLRSSLKSSLHTLTKVPKKSLKPRTPRCAAPQIRSRSLAAQEPASVLEEARLRLHVSAVPESLPCREQEFQDIYNFVESKLLDHTGGCMYISGVPGTGKTATVHEVIRCLQQAAQANDVPPFQYIEVNGMKLTEPHQVYVQILQKLTGQKATANHAAELLAKQFCTRGSPQETTVLLVDELDLLWTHKQDIMYNLFDWPTHKEARLVVLAIANTMDLPERIMMNRVSSRLGLTRMCFQPYTYSQLQQILRSRLKHLKAFEDDAIQLVARKVAALSGDARRCLDICRRATEICEFSQQKPDSPGLVTIAHSMEAVDEMFSSSYITAIKNSSVLEQSFLRAILAEFRRSGLEEATFQQIYSQHVALCRMEGLPYPTMSETMAVCSHLGSCRLLLVEPSRNDLLLRVRLNVSQDDVLYALKDE
chromatin
  ORC1 enrichment at chromatin: considerably reduced
WI38 cells
  S phase population: decreased S phase population
  S/G1 ratio (in words): lower S/G1 ratio
[3]
  efficiency of affinity purification of ORC2, ORC3 and ORC5: equal to that observed with the wild-type protein
[4]
  efficiency of affinity purification of ORC2, ORC3 and ORC5: equal to that observed with the wild-type protein

B4: hORC1W88A: H4K20me2-binding pocket mutant W88A of human ORC1 (protein, UniProt Q13415 1-861, looked up, variant W88A)
Origin recognition complex …: MAHYPTRLKTRKTYSWVGRPLLDRKLHYQTYREMCVKTEGCSTEIHIQIGQFVLIEGDDDENPYVAKLLELFEDDSDPPPKKRARVQAFVRFCEVPACKRHLLGRKPGAQEIFWYDYPACDSNINAETIIGLVRVIPLAPKDVVPTNLKNEKTLFVKLSWNEKKFRPLSSELFAELNKPQESAAKCQKPVRAKSKSAESPSWTPAEHVAKRIESRHSASKSRQTPTHPLTPRARKRLELGNLGNPQMSQQTSCASLDSPGRIKRKVAFSEITSPSKRSQPDKLQTLSPALKAPEKTRETGLSYTEDDKKASPEHRIILRTRIAASKTIDIREERTLTPISGGQRSSVVPSVILKPENIKKRDAKEAKAQNEATSTPHRIRRKSSVLTMNRIRQQLRFLGNSKSDQEEKEILPAAEISDSSSDEEEASTPPLPRRAPRTVSRNLRSSLKSSLHTLTKVPKKSLKPRTPRCAAPQIRSRSLAAQEPASVLEEARLRLHVSAVPESLPCREQEFQDIYNFVESKLLDHTGGCMYISGVPGTGKTATVHEVIRCLQQAAQANDVPPFQYIEVNGMKLTEPHQVYVQILQKLTGQKATANHAAELLAKQFCTRGSPQETTVLLVDELDLLWTHKQDIMYNLFDWPTHKEARLVVLAIANTMDLPERIMMNRVSSRLGLTRMCFQPYTYSQLQQILRSRLKHLKAFEDDAIQLVARKVAALSGDARRCLDICRRATEICEFSQQKPDSPGLVTIAHSMEAVDEMFSSSYITAIKNSSVLEQSFLRAILAEFRRSGLEEATFQQIYSQHVALCRMEGLPYPTMSETMAVCSHLGSCRLLLVEPSRNDLLLRVRLNVSQDDVLYALKDE
chromatin
  ORC1 enrichment at chromatin: considerably reduced
WI38 cells
  S phase population: decreased S phase population
  S/G1 ratio (in words): lower S/G1 ratio
[3]
  efficiency of affinity purification of ORC2, ORC3 and ORC5: equal to that observed with the wild-type protein
[4]
  efficiency of affinity purification of ORC2, ORC3 and ORC5: equal to that observed with the wild-type protein
